# Tested on: Escherichia coli
# Assay: Antibacterial activity against Escherichia coli 1540 isolate by […]
# Assay type: functional
# Method in brief: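 Disk diffusion on Mueller-Hinton agar following Comité de l'Antibiogramme de la Société Française de Microbiologie standards; clinical isolate from Belgian hospital screening; strains grown in brain heart infusion broth or agar at 37°C.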
row,Structure (SMILES),MIC [µg/mL]
1,NCC[C@H](O)C(=O)N[C@@H]1C[C@H](N)[C@@H](O[C@H]2O[C@H](CN)[C@@H](O)[C@H](O)[C@H]2O)[C@H](O)[C@H]1O[C@H]1O[C@H](CO)[C@@H](O)[C@H](N)[C@H]1O [AMIKACIN],> 512
2,CO/N=C(\C(=O)N[C@@H]1C(=O)N2C(C(=O)O)=C(COC(C)=O)CS[C@H]12)c1csc(N)n1 [CEFOTAXIME],32
3,NC[C@H]1O[C@H](O[C@H]2[C@H](O)[C@@H](O[C@H]3O[C@H](CO)[C@@H](O)[C@H](N)[C@H]3O)[C@H](N)C[C@@H]2N)[C@H](O)[C@@H](O)[C@@H]1O [KANAMYCIN],> 512
4,CN(C)c1ccc(O)c2c1C[C@H]1C[C@H]3[C@H](N(C)C)C(O)=C(C(N)=O)C(=O)[C@@]3(O)C(O)=C1C2=O [MINOCYCLINE],16
5,CCN[C@@H]1C[C@H](N)[C@@H](O[C@H]2OC(CN)=CC[C@H]2N)[C@H](O)[C@H]1O[C@H]1OC[C@](C)(O)[C@H](NC)[C@H]1O [NETILMICIN],> 512
6,NC[C@H]1O[C@H](O[C@H]2[C@H](O)[C@@H](O[C@H]3O[C@H](CO)[C@@H](O)[C@H](N)[C@H]3O)[C@H](N)C[C@@H]2N)[C@H](N)C[C@@H]1O [TOBRAMYCIN],> 512

# The next lines start with the values.
row,MIC [µg/mL],Structure (SMILES)
1,> 256,CC1(C)S[C@@H]2[C@H](NC(=O)[C@H](N)c3ccccc3)C(=O)N2[C@H]1C(=O)O [AMPICILLIN]
2,> 256,O=C(N[C@H](CO)[C@H](O)c1ccc([N+](=O)[O-])cc1)C(Cl)Cl [CHLORAMPHENICOL]
3,> 256,CN(C)[C@@H]1C(O)=C(C(N)=O)C(=O)[C@@]2(O)C(O)=C3C(=O)c4c(O)cccc4[C@@](C)(O)[C@H]3C[C@@H]12 [TETRACYCLINE]
